Here are results for 3 compounds from publication PMC10883374 (Science Advances, 2022).

Usually Kd stands for the equilibrium constant for the complex coming apart.

Molecules are shown by their SMILES.

One experiment deals with hSAMTOR. Particulars: read-out: dissociation constant (Kd); cited from earlier work.
A further experiment deals with L197A mutant dSAMTOR (Drosophila melanogaster, UniProt Q9W138, L197A). The experiment in a line: ITC ligand binding, L197A dSAMTOR. Conditions: 25°C, ND = not detected. In short, it runs like this: (§1)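 Tag-free dSAMTOR, expressed as His6-SUMO fusion in E. coli BL21(DE3), purified by Ni-NTA and gel filtration into 10 mM Hepes pH 7.5, 150 mM NaCl, 1 mM DTT. At 25°C, 1 mM SAM or SAH was titrated into 0.2 mM protein over 20 injections, with a background titration into buffer. Single-site fit gave Kd, ΔH and n; ΔG and ΔS were calculated. Runs: three for measurable binding, two for undetectable binding.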

The target in experiment [1] is dSAMTOR (WT, full-length) (Drosophila melanogaster, UniProt Q9W138). The experiment in a line: ITC ligand binding, WT dSAMTOR. Conditions: ITC, 25°C, WT dSAMTOR. In outline: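 Full-length dSAMTOR was expressed as His6-SUMO fusion in E. coli BL21 (DE3), Ni-NTA purified, tag-cleaved, then gel-filtered into 10 mM Hepes pH 7.5, 150 mM NaCl, 1 mM DTT. ITC ran at 25°C: 20 × 2 µl injections of 1 mM SAM or SAH into 0.2 mM protein, discarding an initial 0.8 µl injection, with a buffer background titration. Single-site nonlinear least-squares fit gave ΔH, n and Kd.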

Another experiment addresses Y201A mutant dSAMTOR (Drosophila melanogaster, UniProt Q9W138, Y201A). The experiment is described as follows: ITC ligand binding, Y201A dSAMTOR. In short, it runs like this: as §1
The next experiment addresses M202A mutant dSAMTOR (Drosophila melanogaster, UniProt Q9W138, M202A). The experiment in a line: ITC ligand binding, M202A dSAMTOR. Conditions: 25°C, ND = not detected. In short, it runs like this:
as §1

A further experiment addresses R73A mutant dSAMTOR (Drosophila melanogaster, UniProt Q9W138, R73A). The experiment in a line: ITC ligand binding, R73A dSAMTOR. Particulars: 25°C, ND = not detected. In outline:
as §1

The next experiment concerns the target F135A mutant dSAMTOR (Drosophila melanogaster, UniProt Q9W138, F135A). The experiment in a line: ITC ligand binding, F135A dSAMTOR. Conditions: ITC. In short, it runs like this: as §1
Another experiment deals with L163A mutant dSAMTOR (Drosophila melanogaster, UniProt Q9W138, F163A). The experiment is described as follows: ITC ligand binding, L163A dSAMTOR. Particulars: 25°C, L163A dSAMTOR (text b27: F163A), ND = not detected. In short, it runs like this:
as §1

The target of the next experiment is V66W/E67P mutant dSAMTOR (Drosophila melanogaster, UniProt Q9W138, E67P/V66W). The experiment is described as follows: ITC ligand binding, V66W/E67P dSAMTOR. Particulars: ITC, 25°C, V66W/E67P dSAMTOR. In short, it runs like this: as §1
A further experiment addresses D162A mutant dSAMTOR (Drosophila melanogaster, UniProt Q9W138, D162A). The experiment is described as follows: ITC ligand binding, D162A dSAMTOR. Conditions: 25°C, ND = not detected. In short, it runs like this: as §1
The target of experiment [2] is T1, hSAMTOR (WT) interaction with GATOR1-KICSTOR (Homo sapiens, UniProt Q1RMZ1).
T1 sequence (Q1RMZ1 1-405): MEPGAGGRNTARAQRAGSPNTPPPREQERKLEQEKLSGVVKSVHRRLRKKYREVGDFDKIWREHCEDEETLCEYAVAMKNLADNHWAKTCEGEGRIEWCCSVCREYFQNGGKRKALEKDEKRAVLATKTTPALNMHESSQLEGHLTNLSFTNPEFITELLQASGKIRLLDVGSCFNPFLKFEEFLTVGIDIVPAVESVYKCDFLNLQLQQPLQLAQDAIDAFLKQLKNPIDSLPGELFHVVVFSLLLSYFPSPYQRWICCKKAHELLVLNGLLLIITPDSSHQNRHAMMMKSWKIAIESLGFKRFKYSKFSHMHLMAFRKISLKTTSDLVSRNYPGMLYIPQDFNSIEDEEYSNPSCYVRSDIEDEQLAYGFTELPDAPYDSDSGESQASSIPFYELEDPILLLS
Particulars: previous cell biology data; cited from earlier work.

Another experiment concerns the target L151A mutant dSAMTOR (Drosophila melanogaster, UniProt Q9W138, L151A). The experiment in a line: ITC ligand binding, L151A dSAMTOR. Conditions: 25°C, ND = not detected. In outline:
as §1

The next experiment has as its target D150A mutant dSAMTOR (Drosophila melanogaster, UniProt Q9W138, D150A). The experiment is described as follows: ITC ligand binding, D150A dSAMTOR. Conditions: 25°C, ND = not detected. In short, it runs like this:
as §1

Experiment [3] addresses N-terminal truncated dSAMTOR (Δ1-64) (Drosophila melanogaster, UniProt Q9W138). The experiment in a line: ITC ligand binding, Δ1-64 dSAMTOR. Particulars: ITC, 25°C, Δ1-64 dSAMTOR. In short, it runs like this: as §1

Y201A mutant dSAMTOR, sequence (Q9W138 whole entry Y201A): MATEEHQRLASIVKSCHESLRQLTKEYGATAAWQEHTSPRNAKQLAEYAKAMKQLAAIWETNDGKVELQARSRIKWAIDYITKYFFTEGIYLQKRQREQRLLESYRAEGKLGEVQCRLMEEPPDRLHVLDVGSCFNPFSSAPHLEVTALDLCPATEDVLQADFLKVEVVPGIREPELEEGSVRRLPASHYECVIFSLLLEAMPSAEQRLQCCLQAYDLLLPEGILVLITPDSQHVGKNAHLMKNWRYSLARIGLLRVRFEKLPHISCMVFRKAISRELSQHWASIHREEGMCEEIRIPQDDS
V66W/E67P mutant dSAMTOR, sequence (Q9W138 whole entry V66W/E67P): as the sequence (Q9W138 whole entry Y201A) above, with V66W, E67P, A201Y counted along it
N-terminal truncated dSAMTOR (Δ1-64), sequence (Q9W138 65-302, stated change not applied): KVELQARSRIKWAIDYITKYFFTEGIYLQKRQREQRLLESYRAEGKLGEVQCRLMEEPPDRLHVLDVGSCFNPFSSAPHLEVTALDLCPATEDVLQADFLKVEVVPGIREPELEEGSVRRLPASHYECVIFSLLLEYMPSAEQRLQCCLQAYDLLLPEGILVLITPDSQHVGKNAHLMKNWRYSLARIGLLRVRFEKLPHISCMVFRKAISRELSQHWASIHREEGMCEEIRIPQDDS
F135A mutant dSAMTOR, sequence (Q9W138 whole entry F135A): as the sequence (Q9W138 whole entry Y201A) above, with F135A, A201Y counted along it
dSAMTOR (WT, full-length), sequence (Q9W138 whole entry, the tested form may be a part): as the sequence (Q9W138 whole entry Y201A) above, with A201Y counted along it
D162A mutant dSAMTOR, sequence (Q9W138 whole entry D162A): as the sequence (Q9W138 whole entry Y201A) above, with D162A, A201Y counted along it
M202A mutant dSAMTOR, sequence (Q9W138 whole entry M202A): as the sequence (Q9W138 whole entry Y201A) above, with A201Y, M202A counted along it
D150A mutant dSAMTOR, sequence (Q9W138 whole entry D150A): as the sequence (Q9W138 whole entry Y201A) above, with D150A, A201Y counted along it
R73A mutant dSAMTOR, sequence (Q9W138 whole entry R73A): as the sequence (Q9W138 whole entry Y201A) above, with R73A, A201Y counted along it
L151A mutant dSAMTOR, sequence (Q9W138 whole entry L151A): as the sequence (Q9W138 whole entry Y201A) above, with L151A, A201Y counted along it
L163A mutant dSAMTOR, sequence (Q9W138 whole entry F163A): as the sequence (Q9W138 whole entry Y201A) above, with F163A, A201Y counted along it
L197A mutant dSAMTOR, sequence (Q9W138 whole entry L197A, the tested form may be a part): as the sequence (Q9W138 whole entry Y201A) above, with L197A, A201Y counted along it

Take `Nc1ncnc2c1ncn2[C@@H]1O[C@H](CSCC[C@H](N)C(=O)O)[C@@H](O)[C@H]1O` [SAH, S-adenosyl-L-homocysteine]: the Kd on hSAMTOR is 4.6 µM; on L197A mutant dSAMTOR it was “completely abolish SAH binding”; in experiment [1], 8.7 ± 0.92 µM; on Y201A mutant dSAMTOR (25°C, Y201A dSAMTOR), 67.3 ± 6.03 µM; on M202A mutant dSAMTOR, “completely abolish SAH binding”; on R73A mutant dSAMTOR, “completely abolish SAH binding”. Further, the Kd was 4.76 ± 0.71 µM on F135A mutant dSAMTOR (25°C, F135A dSAMTOR); “completely abolish SAH binding” on L163A mutant dSAMTOR; 11.3 ± 0.37 µM on V66W/E67P mutant dSAMTOR; “completely abolish SAH binding” at D162A mutant dSAMTOR; “completely abolish SAH binding” on L151A mutant dSAMTOR; “completely abolish SAH binding” at D150A mutant dSAMTOR. Further, the Kd in experiment [3] amounted to 13.1 ± 0.8 µM. Moreover, the TΔS in experiment [1] was -2.99 kcal/mol; at Y201A mutant dSAMTOR (25°C, Y201A dSAMTOR), 2.80 kcal/mol; on F135A mutant dSAMTOR (25°C, F135A dSAMTOR), -1.26 kcal/mol; in experiment [3] it was -8.08 kcal/mol. In addition, the n value in experiment [1] was 0.81 ± 0.09; at Y201A mutant dSAMTOR (25°C, Y201A dSAMTOR), 0.74 ± 0.02; on F135A mutant dSAMTOR (25°C, F135A dSAMTOR), 0.80 ± 0.02; on V66W/E67P mutant dSAMTOR, 1.02 ± 0.02; in experiment [3], 0.67 ± 0.04. The ΔH is -9.94 ± 1.48 kcal/mol in experiment [1]; -2.89 ± 0.17 kcal/mol at Y201A mutant dSAMTOR (25°C, Y201A dSAMTOR); -8.52 ± 0.51 kcal/mol at F135A mutant dSAMTOR (25°C, F135A dSAMTOR); -5.09 ± 0.12 kcal/mol on V66W/E67P mutant dSAMTOR; -14.70 ± 1.05 kcal/mol in [3]. Further, the “decrease of binding affinity compared to the WT dSAMTOR” value on Y201A mutant dSAMTOR (Y201A vs WT dSAMTOR) came to 7.7 fold. For the same compound, the “increase of binding affinity compared to the WT dSAMTOR” value at F135A mutant dSAMTOR (F135A vs WT dSAMTOR) is on record as < 2 fold. Further, the “effect of ligand binding on interaction of hSAMTOR with GATOR1-KICSTOR” value in experiment [2] is listed as “can disrupt the interaction of hSAMTOR with GATOR1-KICSTOR”.
Take `Nc1ncnc2c1ncn2[C@@H]1O[C@H](CO)[C@@H](O)[C@H]1O` [adenosine]: the Kd entry in experiment [1] is “no measurable binding”.
On the same count and under the same terms, then `CSCC[C@H](N)C(=O)O` [methionine], with “no measurable binding”.
